3 compounds from ChEMBL document CHEMBL1649236, “The structure of the dizinc subclass B2 metallo-beta-lactamase CphA reveals that the second inhibitory zinc ion binds in the histidine site” (Antimicrob Agents Chemother, 2009) can be followed below.

Test [1] concerns Aeromonas hydrophila. The experiment in a line: Activity of Aeromonas hydrophila metallo-betalactamase CphA N233A mutant expressed in Escherichia coli BL21(DE3) by spectrophotometric analysis in presence of < 0.4 uM zinc ions. A digest of the protocol: (§1)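 Steady-state kinetics (kcat, Km, kcat/Km) at 30°C in 15 mM cacodylate pH 6.5, no added Zn2+ (free [Zn2+] < 0.4 µM), enzyme as the mono-zinc form (one Zn per molecule). Substrates imipenem, nitrocefin and CENTA. N233A mutant from E. coli BL21 (DE3) pLysS Star, purified to homogeneity, mass checked by ESI-MS. Standard errors below 10%.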

Test [2] relates to Aeromonas hydrophila. The experiment in a line: Ratio of Kcat to Km for Aeromonas hydrophila metallo-betalactamase CphA N233A mutant expressed in Escherichia coli BL21(DE3) by spectrophotometric analysis in presence of < 0.4 uM zinc ions. A digest of the protocol:
as §1

Take `O=C(Cc1cccs1)N[C@@H]1C(=O)N2C(C(=O)O)=C(CSc3ccc([N+](=O)[O-])c(C(=O)O)c3)CS[C@H]12`: in the test on Aeromonas hydrophila [1], the Km (commonly the concentration of substrate that gives half-maximal velocity) was 14 µM and the kcat (usually the maximal rate divided by the concentration of active sites) is 0.0035 s⁻¹. The kcat/Km (as a rule, the turnover number divided by the Michaelis constant) in the test on Aeromonas hydrophila [2] was determined as 250 M⁻¹ s⁻¹.

For `C[C@@H](O)[C@H]1C(=O)N2C(C(=O)O)=C(SCCNC=N)C[C@H]12`, in the test on Aeromonas hydrophila [1], the Km was greater than 1000 µM and the kcat is greater than 700 s⁻¹. Also, the kcat/Km in the test on Aeromonas hydrophila [2] stood at 700000 M⁻¹ s⁻¹.

On to `O=C(Cc1cccs1)N[C@@H]1C(=O)N2C(C(=O)O)=C(/C=C/c3ccc([N+](=O)[O-])cc3[N+](=O)[O-])CS[C@H]12`, for which, in the test with Aeromonas hydrophila [1], the Km turned out to be 55 µM and the kcat is 0.03 s⁻¹. The kcat/Km in the test on Aeromonas hydrophila [2] is 520 M⁻¹ s⁻¹.
